{"source": "paper PMC4931877", "about": "(The Journal of Pharmacology and Experimental Therapeutics, 2016)", "key": {"[1]": {"assay": "SAD study CSF pharmacokinetics", "format": "in vivo, human", "outline": "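In panel 9, 15 healthy subjects received a single 900-mg dose or placebo (2:1) in the fasted state. CSF was drawn by lumbar cannulation at −1, 0, 2, 4, 6, 8, 12, 15, 18 and 24 h postdose, using polypropylene ware and a pump without a filter. Samples were stored at −80°C, and drug was measured by validated LC-MS/MS.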"}, "[2]": {"assay": "MAD study plasma pharmacokinetics", "format": "in vivo, human", "conditions": "for half-life / concentration at 24 h / Cmax: human, plasma, oral; for concentration at 24 h: C24 GM (CV%); for Cmax: Cmax GM (CV%)", "outline": "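EDTA plasma was sampled at 0–24 h postdose on days 1 and 14, intensively on day 28, and at trough on days 5–25. Drug was measured by validated LC-MS/MS. Parameters are noncompartmental, with trapezoidal and log-trapezoidal AUC. Half-life is ln2/k from a least-squares terminal slope on days 14 and 28.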"}, "[3]": {"conditions": "50 mg, MAD panel 1, 50 mg once daily, day 1"}, "[4]": {"conditions": "50 mg, MAD panel 1, 50 mg once daily, day 14"}, "[5]": {"conditions": "50 mg, MAD panel 1, 50 mg once daily, day 28"}}, "data": [{"compound": "CNc1nc(Nc2ccc(-n3cnc(C)n3)c(OC)c2)nc2c1CC[C@H]2c1ccc(F)cc1", "note": "[BMS-932481, (S)-7-(4-fluorophenyl)-N2-(3-methoxy-4-(3-methyl-1H-1,2,4-triazol-1-yl)phenyl)-N4-methyl-6,7-dihydro-5H-cyclopenta[d]pyrimidine-2,4-diamine]", "values": [{"measurement": "Tmax Median (Minimum–Maximum)", "setting": "[1]; SAD panel 9, 900 mg", "result": "6 (4–18) h"}, {"measurement": "AUC(0-t)", "setting": "[1]; human, oral, 900 mg", "result": 97, "unit": "ng·h/mL"}, {"measurement": "Cmax", "setting": "[1]; human, oral, 900 mg", "result": 6.5, "unit": "ng/mL"}, {"measurement": "Kp", "setting": "[1]; human, oral, 900 mg", "result": "< 0.01"}, {"measurement": "Tmax", "setting": "[1]; human, oral, 900 mg", "result": 6, "unit": "h"}, {"measurement": "steady state achieved", "setting": "[2]; MAD 50- and 100-mg dose groups", "result": "≤ 14", "unit": "days"}, {"measurement": "dose proportionality of plasma exposure", "setting": "[2]; MAD day 14", "result": "greater than dose proportionality"}, {"measurement": "slope for AUCτ versus dose", "setting": "[2]; MAD day 14, 95% CI, 1.03–1.88, r^2 = 0.81", "result": 1.46}, {"measurement": "slope for Cmax versus dose", "setting": "[2]; MAD day 14, 95% CI, 1.06–1.67, r^2 = 0.9", "result": 1.36}, {"measurement": "dose proportionality of plasma exposure", "setting": "[2]; first dose (day 1) of multiple-dose administrations, 50 to 200 mg", "result": "dose proportional"}, {"measurement": "half-life", "setting": "[2]; 50 mg", "result": 24, "unit": "h"}, {"measurement": "concentration at 24 h", "setting": "[2]; [3]", "result": 47, "unit": "ng/mL"}, {"measurement": "concentration at 24 h", "setting": "[2]; [4]", "result": 204, "unit": "ng/mL"}, {"measurement": "concentration at 24 h", "setting": "[2]; [5]", "result": 165, "unit": "ng/mL"}, {"measurement": "Cmax", "setting": "[2]; [3]", "result": 134, "unit": "ng/mL"}, {"measurement": "Cmax", "setting": "[2]; [4]", "result": 323, "unit": "ng/mL"}, {"measurement": "Cmax", "setting": "[2]; [5]", "result": 293, "unit": "ng/mL"}, {"measurement": "half-life", "setting": "[2]; 100 mg", "result": 29, "unit": "h"}, {"measurement": "concentration at 24 h", "setting": "[2]; 100 mg, MAD panel 2, 100 mg once daily, day 1", "result": 87, "unit": "ng/mL"}, {"measurement": "half-life", "setting": "[2]; 200 mg", "result": 37, "unit": "h"}, {"measurement": "concentration at 24 h", "setting": "[2]; 200 mg, MAD panel 3, 200 mg once daily, day 1", "result": 220, "unit": "ng/mL"}, {"measurement": "accumulation after multiple dosing", "setting": "[2]; multiple dosing", "result": "approximately 3 fold"}]}]}
